Results gathered from unrelated publications.
FLT3 D835H: Receptor-type tyrosine-protein kinase FLT3 (FLT3, Homo sapiens, UniProt P36888, D835H)
FLT3 D835Y: Receptor-type tyrosine-protein kinase FLT3 (FLT3, Homo sapiens, UniProt P36888, D835Y)
FLT3 K663Q: Receptor-type tyrosine-protein kinase FLT3 (FLT3, Homo sapiens, UniProt P36888, K663Q)
FLT3: Receptor-type tyrosine-protein kinase FLT3 (FLT3, Homo sapiens, UniProt P36888)
FLT3 N841I: Receptor-type tyrosine-protein kinase FLT3 (FLT3, Homo sapiens, UniProt P36888, N841I)
FLT3 D835V: Receptor-type tyrosine-protein kinase FLT3 (FLT3, Homo sapiens, UniProt P36888, D835V)
FLT3 R834Q: Receptor-type tyrosine-protein kinase FLT3 (FLT3, Homo sapiens, UniProt P36888, R834Q)

| Compound | target | test | setting | quantity | result |
| --- | --- | --- | --- | --- | --- |
| C[C@@H]1CCN(c2nccc(-c3cnn4ncccc34)n2)C1 | FLT3 D835H | binding | 1 µM | remaining binding | 100% |
| CCS(=O)(=O)c1cc2cc(C[C@@](O)(CC(C)(C)c3ccc(F)cc3C(N)=O)C(F)(F)F)[nH]c2cn1 | Receptor-type tyrosine-protein kinase FLT3 (FLT3, Homo sapiens, UniProt P36888, D835V/ITD) | cell-free assay, competition with immobilised ligand | 1 µM | remaining binding | 73% |
| Cc1ccc(C(=O)NCc2ccsc2)cc1C#Cc1cn(C(C)C)c2ncnc(N)c12 | FLT3 D835Y | enzyme activity, inhibitor | 1 µM | activity vs control | 118% |
| O=C(c1ccc(Nc2nccc(-c3cc4ccccc4s3)n2)cc1)N1CCC(N2CCCC2)CC1 | FLT3 K663Q | binding, competition with immobilised ligand | 1 µM | remaining binding | 37% |
| CC(C)CC(=O)N1CCc2nc(-c3ccc(Br)cc3)nc(N(C)Cc3ccccc3)c2C1 | FLT3 D835Y | cell-free assay, competition with immobilised ligand | 0.1 µM | remaining binding | 100% |
| c1cnn2ncc(-c3ccnc(N4CCC45COC5)n3)c2c1 | FLT3 D835Y | binding | 1 µM | remaining binding | 62% |
| COc1ccc(COc2ccc(Cc3cnc(N)nc3N)cc2OC)cc1 | FLT3 | cell-free assay | 0.5 µM | remaining signal | 103% |
| CN(C)c1ncc(F)c(-c2cnn3ncccc23)n1 | FLT3 K663Q | binding | 1 µM | remaining binding | 100% |
| CCCCN(CCCC)C(=O)CN1C[C@H](c2cc(OC)c3c(c2)OCO3)[C@@H](C(=O)O)[C@@H]1CC(C)(C)CCC | FLT3 N841I | cell-free assay, competition with immobilised ligand | 1 µM | remaining binding | 100% |
| CCN(CC)CCNC(=O)c1c(C)[nH]c(/C=C2\C(=O)Nc3ccc(F)cc32)c1C | FLT3 | cell-free assay | 0.5 µM | remaining signal | 2.71% |
| CN(C)C1CCN(CC#Cc2nn(C3CCCC3)c3nc(NCc4ccccc4)ncc23)C1 (stereo not drawn) | FLT3 | enzyme activity, inhibitor, FRET | 10 µM | inhibition | 59% |
| F[C@@H]1CCN(c2nccc(-c3cnn4ncccc34)n2)C1 | FLT3 | binding | 1 µM | remaining binding | 81% |
| NS(=O)(=O)c1cc(NC(=O)Cc2ccccc2)ccc1Oc1cccc(Cl)c1 | FLT3 D835V | cell-free assay, competition with immobilised ligand | 1 µM | remaining binding | 86% |
| CCN(CC)c1ccc(C2=NNC(=O)CC2C)cc1[N+](=O)[O-] (stereo not drawn) | FLT3 | enzyme activity, inhibitor | 10 µM | remaining activity | 89% |
| O=C(NCCCC1CCCCC1)c1ccc(CNC(=O)c2cnn(-c3ccccc3)c2C(F)(F)F)cc1 | Receptor-type tyrosine-protein kinase FLT3, autoinhibited (FLT3, Homo sapiens, UniProt P36888) | cell-free assay, competition with immobilised ligand | 0.1 µM | remaining binding | 100% |
| Cc1cnc(Nc2ccc(C(=O)N3CCC(N4CCCC4)CC3)cc2)nc1-c1cc2ccccc2s1 | FLT3 D835H | binding, competition with immobilised ligand | 1 µM | remaining binding | 1.1% |
| CCN(CC)CCNC(=O)c1c(C)[nH]c(/C=C2\C(=O)Nc3ccc(F)cc32)c1C | FLT3 | enzyme activity, inhibitor | 1 µM | remaining activity | 1% |
| O=C(NCCCN1CCOCC1)c1ccc(Nc2ncc(Cl)c(-c3ccc(Cl)s3)n2)cc1 | FLT3 D835H | binding, competition with immobilised ligand | 1 µM | remaining binding | 3.1% |
| O=C1NC(=O)c2cc(Nc3ccc(F)cc3)c(Nc3ccc(F)cc3)cc21 | FLT3 | cell-free assay | 0.5 µM | remaining signal | 91.5% |
| O=C(Nc1cnn(-c2csc(C(=O)NC3COC3)c2)c1)Nc1ccccc1Cl | FLT3 | enzyme activity, inhibitor | 5 µM | remaining activity | 89.7% |

| Compound | target | test | setting | quantity | result |
| --- | --- | --- | --- | --- | --- |
| CC(C)(O)[C@H]1CC[C@H](Nc2ccc3ncc(-c4cccc(C(F)(F)F)c4)n3n2)CC1 | FLT3 | enzyme activity, inhibitor | 1 µM | remaining activity | 6.31% |
| Cc1[nH]c(/C=C2\C(=O)Nc3ccc(F)cc32)c(C)c1C(=O)N[C@H]1CCN(C(=O)N(C)C)C1 | FLT3 | enzyme activity, inhibitor | 0.1 µM | remaining activity | 3% |
| Fc1cccc(-n2cnc3c(NCc4nc5c(F)c(F)ccc5[nH]4)nc(N4CCOCC4)nc32)c1 | FLT3 D835Y | binding, competition with immobilised ligand | 10 µM | binding vs control | 41% |
| C[C@H](NC(=O)c1cnc2n1[C@](C)(Cc1ccc(C#N)cc1)C(=O)N2c1cc(Cl)c(F)c(Cl)c1)C(=O)NC1(c2ccccn2)CC1 | FLT3 K663Q | cell-free assay, competition with immobilised ligand | 1 µM | remaining binding | 100% |
| Cc1cc(NC(=O)c2cccc3cc(-c4cccc5[nH]nc(N)c45)ccc23)ccc1F | FLT3 | enzyme activity, inhibitor | 0.1 µM | activity vs control | 109% |
| O=C(c1ccc(Nc2ncc(Cl)c(-c3cc4ccccc4s3)n2)cc1)N1CCC(N2CCCC2)CC1 | Receptor-type tyrosine-protein kinase FLT3 (FLT3, Homo sapiens, UniProt P36888, ITD) | binding, competition with immobilised ligand | 1 µM | remaining binding | 6.2% |
| CCCOc1ccc([C@H]2[C@H](C(=O)O)[C@@H](c3ccc4c(c3)OCO4)CN2CC(=O)Nc2c(CC)cccc2CC)cc1 | FLT3 N841I | cell-free assay, competition with immobilised ligand | 1 µM | remaining binding | 93% |
| CC1CCCN1c1nccc(-c2cnn3ncccc23)n1 (stereo not drawn) | FLT3 R834Q | binding | 1 µM | remaining binding | 100% |
| CC(=O)N1CCC(c2ccc(C(=O)NC(=N)N)cc2C(F)(F)F)CC1 | FLT3 | cell-free assay, competition with immobilised ligand | 1 µM | remaining binding | 100% |
| Nc1ncnc2occ(-c3ccc(NC(=O)Nc4cc(C(F)(F)F)ccc4F)cc3)c12 | FLT3 D835V | cell-free assay, inhibitor | 20 µM | remaining signal | 0% |
| Cc1ccc(Nc2nccc(N(C)c3ccc4c(C)n(C)nc4c3)n2)cc1S(N)(=O)=O | FLT3 | enzyme activity, inhibitor | 0.5 µM | remaining activity | 40.7% |
| CN(c1nccc(-c2cnn3ncccc23)n1)C1CC1 | FLT3 D835V | binding | 1 µM | remaining binding | 78% |
| O=C(c1ccc(Nc2ncc(Cl)c(-c3ccc(Cl)s3)n2)cc1)N1CCC(N2CCCC2)CC1 | FLT3 K663Q | binding, competition with immobilised ligand | 1 µM | remaining binding | 1.3% |
| COc1ccnn2ncc(-c3ccnc(N(C)C)n3)c12 | FLT3 D835H | binding | 1 µM | remaining binding | 100% |
| COc1cc(Nc2c(C#N)cnc3cc(OCCCN4CCN(C)CC4)c(OC)cc23)c(Cl)cc1Cl | FLT3 | cell-free assay | 0.5 µM | remaining signal | 30.3% |
| Cc1ccc(C(=O)Nc2ccc(CN3CCN(C)CC3)c(C(F)(F)F)c2)cc1C#Cc1cnc2cccnn12 | FLT3 R834Q | enzyme activity, inhibitor | 23.5 nM | remaining activity | 5% |
| O=C(NCCCN1CCOCC1)c1ccc(Nc2nccc(-c3cc4ccccc4s3)n2)cc1 | FLT3 | binding, competition with immobilised ligand | 1 µM | remaining binding | 61% |
| N[C@H]1CCN(c2nccc(-c3cnn4ncccc34)n2)C1 | FLT3 D835Y | binding | 1 µM | remaining binding | 97% |
| COc1ncc2cc3ccccc3nc2c1C#N | FLT3 | cell-free assay, competition with immobilised ligand | 5 µM | remaining binding | 91% |
